Results as given in ChEMBL document CHEMBL1140035, “4"-Benzoylureido-TSAO derivatives as potent and selective non-nucleoside HCMV inhibitors. Structure-activity relationship and mechanism of antiviral action” (J Med Chem, 2008).
≈ marks a conversion by molar mass, not a printed value. Calls of active or inactive are those of the source. The rule behind the calls is not given here.

Legend:
[1] = system: Human alphaherpesvirus 1; assay: Antiviral activity against HSV1; type: functional, organism-based
[2] = Cytotoxicity against HEL cells assessed as reduction in cell growth after 3 days; type: cell-based; conditions: human
In short: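 HEL cells were seeded at 5 × 10³ cells/well and allowed to proliferate for 24 h. Compound-containing medium was then added at several concentrations for 3 days at 37 °C. Cells were counted with a Coulter counter. CC50, the concentration reducing cell growth by 50% versus untreated controls, was read from plots of cell number (% of control) against concentration.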

[3] = system: Human betaherpesvirus 5; assay: Antiviral activity against (S)-3-hydroxy-2-phosphonomethoxypropyl cytosine-resistant HCMV with DNA polymerase mutant in HEL cells assessed as reduction of virus-induced cytopathogenicity; type: functional, organism-based; conditions: Human betaherpesvirus 5, HEL
In short: (§1)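 Resistant mutants raised in vitro by serial passage of HCMV AD-169 under rising drug concentrations. Confluent HEL fibroblasts infected at 100 PFU/well for 2 h, then the inoculum was removed. Cells were kept with serial compound concentrations in duplicate for 7 days at 37 °C. After ethanol fixation, cytopathicity was scored microscopically. EC50 is the concentration halving virus-induced cytopathicity.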

[4] = system: Human betaherpesvirus 5; assay: Antiviral activity against HCMV 6 with […] mutation in HEL cells assessed as reduction of virus-induced cytopathogenicity; type: functional, organism-based; conditions: Human betaherpesvirus 5, HEL
In short: (§2)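 Drug-resistant HCMV clinical isolates from immunocompromised patients, carrying UL97 and/or DNA polymerase mutations. Confluent HEL fibroblasts infected at 100 PFU/well for 2 h, then residual virus was removed. Medium with serial compound concentrations added in duplicate for 7 days at 37 °C. After ethanol fixation, cytopathicity was scored microscopically. EC50 is the concentration reducing cytopathicity by 50%.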

[5] = system: Human betaherpesvirus 5; assay: Antiviral activity against foscarnet-resistant HCMV with DNA polymerase mutant in HEL cells assessed as reduction of virus-induced cytopathogenicity; type: functional, organism-based; conditions: Human betaherpesvirus 5, HEL; in short: as §1
[6] = system: Human betaherpesvirus 5; assay: Antiviral activity against ganciclovir-resistant HCMV with DNA polymerase mutant in HEL cells assessed as reduction of virus-induced cytopathogenicity; type: functional, organism-based; conditions: Human betaherpesvirus 5, HEL; in short: as §1
[7] = system: Human betaherpesvirus 5; assay: Antiviral activity against HCMV Davis in HEL cells assessed as reduction of virus-induced cytopathogenicity after 7 days; type: functional, organism-based; conditions: Human betaherpesvirus 5, Davis, 168 h
In short: (§3)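 Confluent HEL fibroblasts were infected with strain AD-169 or Davis at 100 PFU/well. After 2 h, residual virus was removed and medium with serial compound concentrations was added, in duplicate. Plates were held 7 days at 37 °C, fixed with ethanol, and scored microscopically for virus-induced cytopathicity. EC50 is the concentration reducing cytopathicity by 50%.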

[8] = system: Human alphaherpesvirus 3; assay: Antiviral activity against thymidine-kinase deficient VZV in HEL cells after 5 days by plaque reduction assay; type: functional, organism-based; conditions: Human alphaherpesvirus 3, HEL, 120 h
In short: (§4)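 Plaque reduction on confluent HEL monolayers infected with 20 PFU/well of cell-associated VZV. After 2 h, inoculum was replaced by compound dilutions in duplicate, with infected-untreated controls. After 5 days, cells were fixed and Giemsa-stained and plaques counted. EC50 is the concentration reducing plaque formation by 50% versus untreated control.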

[9] = system: Human betaherpesvirus 5; assay: Antiviral activity against HCMV in HEL cells assessed as reduction of virus-induced cytopathogenicity administered at 56 hrs post infection; type: functional, organism-based
In short: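 Time-of-addition: confluent HEL cultures were infected with about 100 PFU/well of HCMV Davis. Compound dilutions were added at 0 h or at later time points post infection, with one plate set per time point. Seven days after infection, plates were ethanol-fixed and Giemsa-stained. Antiviral effect was scored microscopically and EC50 calculated.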

[10] = system: Human betaherpesvirus 5; assay: Antiviral activity against HCMV 530 with […] and DNA polymerase mutation in HEL cells assessed as reduction of virus-induced cytopathogenicity; type: functional, organism-based; conditions: Human betaherpesvirus 5, HEL; in short: as §2
[11] = system: Vaccinia virus; assay: Antiviral activity against vaccinia virus; type: functional, organism-based; conditions: Orthopoxvirus vaccinia
[12] = system: Human alphaherpesvirus 2; assay: Antiviral activity against HSV2; type: functional, organism-based
[13] = system: Human betaherpesvirus 5; assay: Antiviral activity against HCMV 521 with […] and DNA polymerase mutation in HEL cells assessed as reduction of virus-induced cytopathogenicity; type: functional, organism-based; conditions: Human betaherpesvirus 5, HEL; in short: as §2
[14] = system: Murid betaherpesvirus 1; assay: Antiviral activity against MCMV in mouse C127I cells assessed as reduction of virus-induced cytopathogenicity after 7 days; type: functional, organism-based; conditions: Murid betaherpesvirus 1, C127I, 168 h
In short: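 MCMV Smith strain on confluent C127I cells, run as the HCMV assay: 100 PFU/well for 2 h, inoculum removed, then serial compound concentrations in duplicate for 7 days at 37 °C. Cytopathicity was scored microscopically after ethanol fixation. EC50 is the concentration reducing virus-induced cytopathicity by 50%.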

[15] = Cytotoxicity against HEL cells assessed as alteration in cell morphology after 3 days; type: cell-based; conditions: human
In short: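 Minimum cytotoxic concentration: the lowest compound concentration causing a microscopically detectable alteration of HEL cell morphology.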

[16] = system: Human betaherpesvirus 5; assay: Antiviral activity against HCMV AD169 in HEL cells assessed as reduction of virus-induced cytopathogenicity after 7 days; type: functional, organism-based; conditions: Human betaherpesvirus 5, AD169, HEL, 168 h; in short: as §3
[17] = system: Human betaherpesvirus 5; assay: Antiviral activity against (S)-3-hydroxy-2-phosphonomethoxypropyl adenine-resistant HCMV with DNA polymerase mutant in HEL cells assessed as reduction of virus-induced cytopathogenicity; type: functional, organism-based; conditions: Human betaherpesvirus 5, HEL; in short: as §1
[18] = system: Human alphaherpesvirus 3; assay: Antiviral activity against wild-type VZV in HEL cells after 5 days by plaque reduction assay; type: functional, organism-based; conditions: Human alphaherpesvirus 3, HEL, 120 h; in short: as §4
[19] = system: Human betaherpesvirus 5; assay: Antiviral activity against acyclovir-resistant HCMV with DNA polymerase mutant in HEL cells assessed as reduction of virus-induced cytopathogenicity; type: functional, organism-based; conditions: Human betaherpesvirus 5, HEL; in short: as §1
[20] = system: Human betaherpesvirus 5; assay: Inhibition of immediate early antigen expression in HCMV Davis in HEL cells at 48 hrs post infection by flow cytometry; type: functional, organism-based
In short: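 HEL cells were infected with HCMV Davis, with compound dilutions added at infection and incubation at 37 °C. Cells were acetone-fixed at 4 °C, resuspended in PBS with 5% gelatin, and stained at 37 °C with a mAb against IE proteins 1 and 2. A fluorescein-labelled rabbit anti-mouse IgG was applied for 30 min, cells were fixed in 0.5% formaldehyde and analysed by flow cytometry. Background fluorescence of uninfected cells was subtracted.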

[21] = target: T1, DNA polymerase (Human herpesvirus 5) (UniProt A6BMM6); assay: Inhibition of HCMV UL54-encoded DNA polymerase at 5 to 7.5 uM after 60 mins; conditions: Human betaherpesvirus 5
T1 sequence (whole entry): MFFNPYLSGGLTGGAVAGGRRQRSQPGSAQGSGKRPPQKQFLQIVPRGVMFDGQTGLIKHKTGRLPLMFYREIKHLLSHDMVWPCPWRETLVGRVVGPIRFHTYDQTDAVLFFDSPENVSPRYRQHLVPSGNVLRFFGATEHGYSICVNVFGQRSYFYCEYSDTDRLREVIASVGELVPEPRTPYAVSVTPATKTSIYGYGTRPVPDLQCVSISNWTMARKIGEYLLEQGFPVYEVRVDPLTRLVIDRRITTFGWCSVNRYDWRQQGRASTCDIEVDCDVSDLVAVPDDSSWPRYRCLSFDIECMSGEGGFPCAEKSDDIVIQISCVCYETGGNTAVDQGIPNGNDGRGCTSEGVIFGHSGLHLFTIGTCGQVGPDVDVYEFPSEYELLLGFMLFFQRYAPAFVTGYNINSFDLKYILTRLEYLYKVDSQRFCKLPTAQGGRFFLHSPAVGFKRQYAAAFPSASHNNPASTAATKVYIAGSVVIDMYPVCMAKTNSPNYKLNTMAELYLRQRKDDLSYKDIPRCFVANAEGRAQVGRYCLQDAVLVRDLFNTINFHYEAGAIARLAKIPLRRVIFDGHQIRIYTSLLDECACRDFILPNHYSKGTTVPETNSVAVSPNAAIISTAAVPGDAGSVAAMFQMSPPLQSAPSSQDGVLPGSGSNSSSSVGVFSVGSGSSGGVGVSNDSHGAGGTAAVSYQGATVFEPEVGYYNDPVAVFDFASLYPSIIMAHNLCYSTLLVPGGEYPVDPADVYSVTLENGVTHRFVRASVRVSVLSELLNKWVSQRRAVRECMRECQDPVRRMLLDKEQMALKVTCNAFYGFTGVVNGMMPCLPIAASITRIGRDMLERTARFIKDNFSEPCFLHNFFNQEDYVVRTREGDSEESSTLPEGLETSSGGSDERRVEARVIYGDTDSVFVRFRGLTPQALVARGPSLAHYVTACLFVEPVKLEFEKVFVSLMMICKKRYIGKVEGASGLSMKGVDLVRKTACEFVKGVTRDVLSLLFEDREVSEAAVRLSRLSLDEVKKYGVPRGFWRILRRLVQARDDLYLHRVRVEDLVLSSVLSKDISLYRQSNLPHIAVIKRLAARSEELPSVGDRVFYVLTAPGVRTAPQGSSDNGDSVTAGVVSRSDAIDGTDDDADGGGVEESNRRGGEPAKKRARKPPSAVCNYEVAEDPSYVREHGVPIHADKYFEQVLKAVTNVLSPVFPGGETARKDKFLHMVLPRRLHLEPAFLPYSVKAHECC

Row | SMILES | Activity [1] | CC50 at 72 h [2] [µM] | EC50 [3] [µg/mL] | EC50 [4] [µg/mL] | EC50 [5] [µg/mL] | EC50 [6] [µg/mL] | EC50 [7] [µM] | EC50 [8] [µM] | Activity [9] | EC50 [10] [µg/mL] | Activity [11] | Activity [12] | EC50 [13] [µg/mL] | EC50 [14] [µM] | MCC at 72 h [15] [µM] | EC50 [16] [µM] | EC50 [17] [µg/mL] | EC50 [18] [µM] | EC50 [19] [µg/mL] | also measured
1 | Cc1cn([C@@H]2O[C@H](CO[Si](C)(C)C(C)(C)C(C)C)[C@@]3(OS(=O)(=O)C=C3NC(=O)NC(=O)c3ccccc3)[C@H]2O[Si](C)(C)C(C)(C)C(C)C)c(=O)n(C)c1=O | inactive | > 50 | 2.6 (≈ 3.22 µM) | 5.5 (≈ 6.81 µM) | 2.7 (≈ 3.35 µM) | 3.3 (≈ 4.09 µM) | 1.5 | 11 | inactive | 5.7 (≈ 7.06 µM) | inactive | inactive | 2.9 (≈ 3.59 µM) | 0.54 | ≥ 100 | 1.2 | 5.6 (≈ 6.94 µM) | 11 | 2.7 (≈ 3.35 µM) | 
2 | Cc1cn([C@@H]2O[C@H](CO[Si](C)(C)C(C)(C)C(C)C)[C@@]3(OS(=O)(=O)C=C3NC(=O)NC(=O)c3ccccc3)[C@H]2O[Si](C)(C)C(C)(C)C)c(=O)n(C)c1=O | inactive | > 50 | 1 (≈ 1.28 µM) | 0.86 (≈ 1.1 µM) | 0.78 (≈ 1 µM) | 0.9 (≈ 1.16 µM) | 1.4 | 11 | inactive | 1.3 (≈ 1.67 µM) | inactive | inactive | 0.67 (≈ 0.86 µM) | 0.66 | ≥ 100 | 1.1 | 3.1 (≈ 3.98 µM) | 11 | 1.1 (≈ 1.41 µM) | Activity [20]: inactive
3 | O=C(O)P(=O)(O)O [FOSCARNET] |  |  | 14 (≈ 111 µM) | 34 (≈ 270 µM) | 135 (≈ 1070 µM) | 17 (≈ 135 µM) |  |  |  | 31 (≈ 246 µM) |  |  | 29 (≈ 230 µM) |  |  |  | 35 (≈ 278 µM) |  | 37 (≈ 294 µM) | Activity [21]: Active
